The format of data set [1] is in vivo, human. As to conditions: for AUC0-t / AUC0-∞ / MRT0-t / MRT0-∞ / t1/2: in hPBMCs, single oral dose 600 mg AZT, mean±SD, n=12; for MRT inf / MRT last / half-life: male, human, peripheral blood mononuclear cells (hPBMCs), po, 600 mg.
Data set [2] can be described thus: Plasma pharmacokinetics after a single oral dose of AZT. The class given is in vivo, human. As to conditions: for Plasma concentration of the phosphorylated metabolites: after single oral dose 600 mg AZT. A digest of the protocol: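 Open-label study in 12 healthy Chinese men (20–28 y) after an overnight fast of at least 12 h. Each took a single 600 mg oral dose of test compound with 240 mL water, with standardized meals at 4 and 10 h. Heparinized blood (20 mL) was drawn by antecubital catheter predose and at 0.5–10 h. Plasma was stored at –20 °C and assayed by validated LC–MS/MS (C18; 0.2% formic acid/methanol), LLOQ 0.1125 pg/μL.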

Data set [3] in a line: Safety and tolerability in healthy subjects. The format is in vivo, human. The method, boiled down: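 Open-label, single-dose study in 12 screened healthy Chinese men, negative for hepatitis and HIV. After an overnight fast of at least 12 h, each took 600 mg orally with 240 mL water, with standardized meals at 4 and 10 h. Safety was assessed in all completers under prolonged bed rest, extended stay in the clinical unit, and enhanced clinical monitoring and nursing.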

The conditions of data set [4]: liver or heart mitochondria; cited from earlier work.
[5] abbreviates: single oral dose 600 mg AZT, 12 subjects.

The values below come from paper PMC4788712 (Acta Pharmaceutica Sinica. B, 2015).

Several values for one entry are separate records, joined by “and”; a condition that tells them apart may be missing. Equal entries are not always repeated. Where two headings read alike, the source gives them in different places.

As usually defined, the MRT inf is the average time that molecules of a dose stay in the body. Usually MRT last stands for the average time that molecules of a dose stay in the body. Usually half-life stands for the time in which the quantity being followed falls by half. For orientation: AUC(0-inf) means the area under the concentration-time curve extrapolated to infinity. Low readings indicate low exposure, high ones high exposure. The term Cmax denotes the peak of the concentration-time curve. As usually defined, the Vd/F is the volume of distribution divided by bioavailability. In general, CL/F refers to clearance divided by bioavailability, as obtained after extravascular dosing. Turning to `Cc1cn([C@H]2C[C@H](N=[N+]=[N-])[C@@H](CO)O2)c(=O)[nH]c1=O` [AZT, 3'-azido-3'-deoxythymidine], in data set [1], the AUC0-t worked out at 0.371±0.193 ng⋅h/10^6 cell, the “AUC0-∞” value was 0.396±0.189 ng⋅h/10^6 cell, the MRT inf worked out at 14.9 ± 32.4 h and the MRT last was determined as 4.94 ± 19.3 h. The molecule further had a half-life in data set [1] of 2.49 ± 0.638 h. Further, in data set [2] (male, human, po, 600 mg), the AUC0-t is 7050 ± 1280 ng·h/mL, the AUC(0-inf) worked out at 7170 ± 1270 ng·h/mL, the concentration peaked (Cmax) at 3510 ± 363 ng/mL and the MRT inf amounted to 2.4 ± 0.216 h. In data set [2] (male, human, po, 600 mg), this molecule gave an MRT last of 2.2 ± 0.253 h, a Vd/F of 264 ± 162 L and a half-life of 2.02 ± 0.946 h. In data set [2] (single oral dose 600 mg AZT, mean±SD, n=12), the CL/F came to 86.092 ± 14.962 L/h. For the same molecule, the “Hypersensitivity to AZT” value in data set [3] (12 subjects) is “None of the 12 subjects had hypersensitivity”. The Tolerability result in data set [3] (single oral dose 600 mg AZT, 12 healthy Chinese male subjects) is “well tolerated”. In data set [3] (setting [5]), the “Reported ADR: headache” value was “one report” and the “Reported ADR: nausea” value is “one report”.

As for `Cc1cn([C@H]2C[C@H](N=[N+]=[N-])[C@@H](COP(=O)(O)OP(=O)(O)O)O2)c(=O)[nH]c1=O` [AZT-DP, AZT diphosphate], in data set [1], the AUC0-t came out at 0.345±0.055 ng⋅h/10^6 cell, the “AUC0-∞” value stood at 0.615±0.161 ng⋅h/10^6 cell, the MRT0-t was found to be 0.792 ± 12.028 h and the “MRT0-∞” value turned out to be 14.270 ± 6.350 h. The t1/2 in data set [1] turned out to be 8.285 ± 2.840 h. In addition, the “Plasma concentration of the phosphorylated metabolites” value (“Plasma concentration” below) in data set [2] is “not present in measurable levels”.

In the case of `Cc1cn([C@H]2C[C@H](N=[N+]=[N-])[C@@H](COP(=O)(O)O)O2)c(=O)[nH]c1=O` [AZT-MP, AZT monophosphate], in data set [1], the AUC0-t is 2.548 ng⋅h/10^6 cell and 2.548±0.656 ng⋅h/10^6 cell; the “AUC0-∞” value is 6.343±2.964 ng⋅h/10^6 cell; the MRT0-t was found to be 4.190 ± 0.347 h; the “MRT0-∞” value stood at 18.715 ± 12.856 h. Besides, the t1/2 in data set [1] was 13.428 ± 9.611 h. Also, the “Plasma concentration” value in data set [2] is “not present in measurable levels”.

In the case of `Cc1cn([C@H]2C[C@H](N=[N+]=[N-])[C@@H](CO[P@](=O)(O)O[P@](=O)(O)OP(=O)(O)O)O2)c(=O)[nH]c1=O` [AZT-TP, 5′-AZT triphosphate], in data set [4], the “Detection of AZT-TP during incubation in mitochondria” value is listed as “No AZT-TP was detected”. In data set [1], the AUC0-t is 0.223±0.043 ng⋅h/10^6 cell, the “AUC0-∞” value came out at 0.279±0.069 ng⋅h/10^6 cell, the MRT inf stood at 6.33 ± 1.14 h and the MRT last came to 3.87 ± 0.235 h. In addition, in data set [1], the half-life was 4.24 ± 0.977 h. Moreover, the “Plasma concentration” value in data set [2] was “not present in measurable levels”.
